Measurements collected from several papers.
Each line is one published result; the experiments were not run side by side.
Target: Cholinesterase (BCHE, Homo sapiens, UniProt P06276)
Read-out: enzyme activity
Mode: inhibitor

`C#CCN(C)c1nc(NCCCC2CCN(Cc3ccccc3)CC2)c(C#N)cc1C#N` gave an IC50 of 1.68 µM (Ellman).
`Cc1ccc(S(=O)(=O)n2cc(Br)c(=O)[nH]c2=O)cc1` gave an IC50 of 0.137 µM (Ellman).
With `C=CCn1c2cc(OC(=O)CCCCCN3CCN(Cc4ccccc4)CC3)ccc2c2ccnc(C)c21` the IC50 was 0.464 µM (Ellman).
With `Clc1ccc(Nc2nc3ccccc3c3[nH]c(C4CCCCC4)nc23)cc1Cl` the IC50 was 4.91 µM.
For `CC(C)c1ccc(OP(=O)(Oc2ccc(C(C)C)cc2)Oc2ccc(C(C)C)cc2)cc1`, the IC50 was over 20 µg/mL (liver microsomes).
`C=CCn1c2cc(OC(=O)CCCCN3CCN(Cc4ccc(C(F)(F)F)cc4)CC3)ccc2c2ccnc(C)c21` gave an IC50 of 0.204 µM (Ellman).
With `O=c1[nH]cc(CO)c(=O)[nH]1` the IC50 was 0.443 µM (Ellman).
`C=CCn1c2cc(OC(=O)CCCCN3CCN(Cc4cccc(Cl)c4)CC3)ccc2c2ccnc(C)c21` gave an IC50 of 0.568 µM (Ellman).
`Cc1ccccc1OP(=O)(Oc1ccccc1C)Oc1ccccc1C` has an IC50 of about 0.33 µM.
With `Cn1ccc(=O)n(C)c1=O` the IC50 was 0.544 µM (Ellman).
The IC50 of `C=CCn1c2cc(OC(=O)CCCCN3CCN(Cc4ccc(F)cc4)CC3)ccc2c2ccnc(C)c21` is reported as 0.584 µM (Ellman).
`CC(C)(C)c1ccc(OP(=O)(Oc2ccc(C(C)(C)C)cc2)Oc2ccc(C(C)(C)C)cc2)cc1` has an IC50 of over 20 µg/mL (liver microsomes).
